ChEMBL document CHEMBL1121789, “Some analogues of luteinizing hormone-releasing hormone with substituents in position 10” (1981)
Square brackets hold non-standard residues; d marks the D form. Peptide text beside a SMILES is read from it. * marks the point of attachment. pGlu = O=C1CC[C@@H](C(=O)O)N1; X1 = O=C(NN*)C(F)(F)F; X5 = N/C(S)=N\N*; X2 = CC(=O)NN*; X3 = CN(N)*; X4 = O=CNN*

Legend:
[1] = organism: Rattus norvegicus; experiment: In vitro FSH-release potency of compound was measured in rat hemipituitaries by taking LH-RH as standard; type: functional
Procedure, shortened: (§1)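 Rat hemipituitaries incubated in vitro with each analogue, usually at two dose levels in a 2 × 2 (four-point) design against an LH-RH standard. Media sampled 6 h later and assayed for LH and FSH by radioimmunoassay. Potency expressed relative to the standard, with 95% confidence limits.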

[2] = organism: Rattus norvegicus; experiment: In vitro LH-release potency of compound was measured in rat hemipituitaries by taking LH-RH as standard; type: functional; procedure, shortened: as §1

| Compound | Potency [1] | Potency [2] |
| --- | --- | --- |
| CC(C)C[C@H](NC(=O)CNC(=O)[C@H](Cc1ccc(O)cc1)NC(=O)[C@H](CO)NC(=O)[C@H](Cc1c[nH]c2ccccc12)NC(=O)[C@H](Cc1c[nH]cn1)NC(=O)[C@@H]1CCC(=O)N1)C(=O)N[C@@H](CCCN=C(N)N)C(=O)N1CCC[C@H]1C(=O)NNC(=O)C(F)(F)F ([pGlu]HWSYGLRP-X1) | 0.9 | 1 |
| CC(=O)NNC(=O)[C@@H]1CCCN1C(=O)[C@H](CCCN=C(N)N)NC(=O)[C@H](CC(C)C)NC(=O)CNC(=O)[C@H](Cc1ccc(O)cc1)NC(=O)[C@H](CO)NC(=O)[C@H](Cc1c[nH]c2ccccc12)NC(=O)[C@H](Cc1c[nH]cn1)NC(=O)[C@@H]1CCC(=O)N1 ([pGlu]HWSYGLRP-X2) | 0.6 | 1.2 |
| CC(C)C[C@H](NC(=O)CNC(=O)[C@H](Cc1ccc(O)cc1)NC(=O)[C@H](CO)NC(=O)[C@H](Cc1c[nH]c2ccccc12)NC(=O)[C@H](Cc1c[nH]cn1)NC(=O)[C@@H]1CCC(=O)N1)C(=O)N[C@@H](CCCN=C(N)N)C(=O)N1CCC[C@H]1C(=O)N/N=C(\N)S ([pGlu]HWSYGLRP-X5) | 4.6 | 6.5 |
| CC(C)C[C@H](NC(=O)CNC(=O)[C@H](Cc1ccc(O)cc1)NC(=O)[C@H](CO)NC(=O)[C@H](Cc1c[nH]c2ccccc12)NC(=O)[C@H](Cc1cnc[nH]1)NC(=O)[C@@H]1CCC(=O)N1)C(=O)N[C@@H](CCCNC(=N)N)C(=O)N1CCC[C@H]1C(=O)NCC(N)=O [GONADORELIN] | 100 | 100 |
| CC(C)C[C@H](NC(=O)CNC(=O)[C@H](Cc1ccc(O)cc1)NC(=O)[C@H](CO)NC(=O)[C@H](Cc1c[nH]c2ccccc12)NC(=O)[C@H](Cc1c[nH]cn1)NC(=O)[C@@H]1CCC(=O)N1)C(=O)N[C@@H](CCCN=C(N)N)C(=O)N1CCC[C@H]1C(=O)NNC=O ([pGlu]HWSYGLRP-X4) | 10 | 15.3 |
| CC(C)C[C@H](NC(=O)CNC(=O)[C@H](Cc1ccc(O)cc1)NC(=O)[C@H](CO)NC(=O)[C@H](Cc1c[nH]c2ccccc12)NC(=O)[C@H](Cc1c[nH]cn1)NC(=O)[C@@H]1CCC(=O)N1)C(=O)N[C@@H](CCCN=C(N)N)C(=O)N1CCC[C@H]1C(=O)N(C)N ([pGlu]HWSYGLRP-X3) | 11 | 17 |
